Here are results for 30 molecules from ChEMBL document CHEMBL3227981, “Studies on biologically active nucleosides and nucleotides. 5. Synthesis and antitumor activity of some 2,2'-anhydro-1-(3',5'-di-O-acyl-beta-D-arabinofuranosyl)cytosine salts and 2,2'-anhydro-1-(3'-O-acyl-beta-D-arabinofuranoxyl)cytosine 5'-phosphates” (J Med Chem, 1979).

Structures are written as SMILES.

The test system of data set [1] is L1210. Briefly: Antitumor activity against mouse L1210 cells allografted in BDF1 mouse assessed as increase of host life span at 100 mg/kg, ip qd for 5 days. It is filed as functional. To be noted: route intraperitoneal. The essentials:
(§1)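 BDF1 mice were given 1×10^5 L1210 cells ip. Compound was dissolved or suspended in 0.9% NaCl with 0.1% HCO-60 and given ip daily for 5 days, starting 24 h after inoculation. Groups had 6–10 mice. ILS = (T/C − 1) × 100, from mean survival time of treated versus control mice, observed over 60 days.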

Data set [2] deals with L1210. Briefly: Antitumor activity against mouse L1210 cells allografted in BDF1 mouse assessed as increase of host life span at 25 mg/kg, ip qd for 5 days. It is filed as functional. To be noted: route intraperitoneal. The essentials: as §1
Data set [3] in a line: Toxicity in ip dosed ICR mouse up to 3 weeks. To be noted: in vivo. It is filed as organism-based. The essentials:
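Maximum tolerated dose was set from a single ip injection into three female ICR mice weighing 20–21 g, followed by 3 weeks of observation.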

The subject of data set [4] is L1210. Briefly: Antitumor activity against mouse L1210 cells allografted in BDF1 mouse assessed as increase of host life span at 6.25 mg/kg, ip qd for 5 days. Format: functional. To be noted: route intraperitoneal. The essentials: as §1
Data set [5] relates to L1210. Briefly: Antitumor activity against mouse L1210 cells allografted in BDF1 mouse assessed as increase of host life span at 100 mg/kg, po qd for 5 days. It is filed as functional. The essentials: (§2)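 L1210 cells (1×10^5) were implanted ip in BDF1 mice. Oral dosing began 24 h later and ran once daily for 5 days, with compound in 0.9% saline containing 0.1% HCO-60 as solution or suspension. Six to ten mice per group. Percent ILS was (T/C − 1) × 100 on mean survival time, with a 30-day observation period.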

The test system of data set [6] is L1210. Kind of data set: Antitumor activity against mouse L1210 cells allografted in BDF1 mouse assessed as increase of host life span at 200 mg/kg, po qd for 5 days. It is filed as functional. The essentials:
as §2

As to `CCOCCC(=O)OC[C@H]1O[C@@H]2[C@H](Oc3nc(=N)ccn32)[C@@H]1OC(=O)CCOCC.Cl`, the Activity in the data set on L1210 [1] was 57.5%; in the data set on L1210 [2], 15.4%.
Consider `CCCCCCCOCCC(=O)OC[C@H]1O[C@@H]2[C@H](Oc3nc(=N)ccn32)[C@@H]1OC(=O)CCOCCCCCCC.Cl`, for which, in data set [3], the MTD at 504 h was 100 mg/kg. Further, the Activity in the data set with L1210 [2] amounted to 28.2%.
As for `CCCCCCCCCCCCOCCC(=O)OC[C@H]1O[C@@H]2[C@H](Oc3nc(=N)ccn32)[C@@H]1OC(=O)CCOCCCCCCCCCCCC.Cl`, the values for the Activity in the data set on L1210 [1], with L1210 [4] and in the data set with L1210 [2] were above 595%, 30.8% and 118%, respectively. The MTD at 504 h in data set [3] was found to be 500 mg/kg.
Turning to `Cl.N=c1ccn2c(n1)O[C@@H]1[C@H](OC(=O)CCNC(=O)c3ccccc3)[C@@H](COC(=O)CCNC(=O)c3ccccc3)O[C@H]12`, the Activity in the data set on L1210 [1] was found to be 32.1%; in the data set on L1210 [2], 2.6%.
`CCCC(=O)NCCCCCCCCCCC(=O)OC[C@H]1O[C@@H]2[C@H](Oc3nc(=N)ccn32)[C@@H]1OC(=O)CCCCCCCCCCNC(=O)CCC.Cl`: the values for the Activity in the data set with L1210 [1], in the data set with L1210 [4] and in the data set with L1210 [2] were 92.3%, 20.5% and 51.3%, respectively. In data set [3], this molecule had an MTD at 504 h of 500 mg/kg.
As for `F[B-](F)(F)F.[NH2+]=c1ccn2c(n1)O[C@@H]1[C@H](OC(=O)CCCCCCCCCCNC(=O)c3ccccc3)[C@@H](COC(=O)CCCCCCCCCCNC(=O)c3ccccc3)O[C@H]12`, the values for the Activity in the data set with L1210 [1], with L1210 [4] and in the data set on L1210 [2] were above 292.3%, 38.5% and 100%, respectively. The molecule further yielded an MTD at 504 h in data set [3] of 500 mg/kg.
`Cc1ccc(S(=O)(=O)NCCC(=O)OC[C@H]2O[C@@H]3[C@H](Oc4nc(=[NH2+])ccn43)[C@@H]2OC(=O)CCNS(=O)(=O)c2ccc(C)cc2)cc1.F[B-](F)(F)F`: the Activity with L1210 [1] is reported as 47.5%; in the data set on L1210 [2] it was 15%.
On to `Cc1ccc(S(=O)(=O)NCCCCCCCCCCC(=O)OC[C@H]2O[C@@H]3[C@H](Oc4nc(=[NH2+])ccn43)[C@@H]2OC(=O)CCCCCCCCCCNS(=O)(=O)c2ccc(C)cc2)cc1.F[B-](F)(F)F`, for which the Activity with L1210 [1] is reported as 140%; with L1210 [4], 12.5%; in the data set on L1210 [2] it was 90%. Further, the MTD at 504 h in data set [3] is 500 mg/kg.
Take `F[B-](F)(F)F.[NH2+]=c1ccn2c(n1)O[C@@H]1[C@H](OC(=O)CCN3C(=O)c4ccccc4C3=O)[C@@H](COC(=O)CCN3C(=O)c4ccccc4C3=O)O[C@H]12`: the Activity in the data set with L1210 [1] is reported as 39.7%; in the data set on L1210 [2] it was 2.6%.
In the case of `F[B-](F)(F)F.[NH2+]=c1ccn2c(n1)O[C@@H]1[C@H](OC(=O)CCCCCN3C(=O)c4ccccc4C3=O)[C@@H](COC(=O)CCCCCN3C(=O)c4ccccc4C3=O)O[C@H]12`, the Activity with L1210 [1] was determined as 60.3%; with L1210 [2], 23.1%. Also, in data set [3], the MTD at 504 h worked out at 300 mg/kg.
For `F[B-](F)(F)F.[NH2+]=c1ccn2c(n1)O[C@@H]1[C@H](OC(=O)CCCCCCCCCCN3C(=O)c4ccccc4C3=O)[C@@H](COC(=O)CCCCCCCCCCN3C(=O)c4ccccc4C3=O)O[C@H]12`, the Activity in the data set on L1210 [1] is given as above 510.3%; in the data set on L1210 [4], 23.1%; with L1210 [2], 76.9%. In data set [3], this molecule registered an MTD at 504 h of 500 mg/kg.
For `CCOC(=O)CCC(=O)OC[C@H]1O[C@@H]2[C@H](Oc3nc(=N)ccn32)[C@@H]1OC(=O)CCC(=O)OCC.Cl`, the Activity was found to be 35.4% in the data set with L1210 [1], 21.6% in the data set with L1210 [5] and 12.4% in the data set on L1210 [2]. In addition, in data set [3], the MTD at 504 h is above 1000 mg/kg.
Regarding `CCOC(=O)CCCCCCCCCCCCCCC(=O)OC[C@H]1O[C@@H]2[C@H](Oc3nc(=N)ccn32)[C@@H]1OC(=O)CCCCCCCCCCCCCCC(=O)OCC.Cl`, the Activity in the data set on L1210 [1] was determined as 37.3%; with L1210 [5], 6.7%; with L1210 [2] it was 10.7%.
As for `C=CCCCCCCCCC(=O)OC[C@H]1O[C@@H]2[C@H](Oc3nc(=N)ccn32)[C@@H]1OC(=O)CCCCCCCCC=C.Cl`, the Activity in the data set with L1210 [1] is given as 97.5%; with L1210 [4], 17.9%; with L1210 [2] it was 51.3%. This molecule had an MTD at 504 h in data set [3] of 300 mg/kg.
As for `F[B-](F)(F)F.[NH2+]=c1ccn2c(n1)O[C@@H]1[C@H](OC(=O)CCCl)[C@@H](COC(=O)CCCl)O[C@H]12`, the Activity worked out at 9% in the data set on L1210 [5] and 38.5% in the data set on L1210 [6].
On to `Cl.N=c1ccn2c(n1)O[C@@H]1[C@H](OC(=O)CCCCCCCCCCBr)[C@@H](COC(=O)CCCCCCCCCCBr)O[C@H]12`, for which the Activity in the data set on L1210 [1] is on record as 145.9%; in the data set on L1210 [4] it was 12.8%; in the data set with L1210 [2], 61.5%. The MTD at 504 h in data set [3] is 300 mg/kg.
As for `Cc1ccc(C(=O)OC[C@H]2O[C@@H]3[C@H](Oc4nc(=N)ccn43)[C@@H]2OC(=O)c2ccc(C)cc2)cc1.Cl`, the Activity is 81.3% with L1210 [1], 14.7% in the data set with L1210 [5], 37.3% in the data set with L1210 [2] and 30.7% in the data set with L1210 [6]. In data set [3], this molecule yielded an MTD at 504 h of 750 mg/kg.
With `CCOc1ccc(C(=O)OC[C@H]2O[C@@H]3[C@H](Oc4nc(=N)ccn43)[C@@H]2OC(=O)c2ccc(OCC)cc2)cc1.Cl`, the Activity with L1210 [1] stood at 67.5%; with L1210 [2] it was 33.3%. The MTD at 504 h in data set [3] came out at 500 mg/kg.
On to `CCCCCCCCOc1ccc(C(=O)OC[C@H]2O[C@@H]3[C@H](Oc4nc(=N)ccn43)[C@@H]2OC(=O)c2ccc(OCCCCCCCC)cc2)cc1.Cl`, for which, in the data set with L1210 [1], the Activity was 12.8%. Besides, the MTD at 504 h in data set [3] was 300 mg/kg.
Turning to `Cl.N=c1ccn2c(n1)O[C@@H]1[C@H](OC(=O)c3ccccc3Cl)[C@@H](COC(=O)c3ccccc3Cl)O[C@H]12`, the MTD at 504 h in data set [3] is below 300 mg/kg. In addition, the figures for the Activity in the data set with L1210 [2] and with L1210 [6] were 25.6% and 28.2%, respectively.
For `Cl.N=c1ccn2c(n1)O[C@@H]1[C@H](OC(=O)c3cccc(Cl)c3)[C@@H](COC(=O)c3cccc(Cl)c3)O[C@H]12` the same measures were below 300 mg/kg, 28.2% and 38.5%.
For `Cl.N=c1ccn2c(n1)O[C@@H]1[C@H](OC(=O)c3ccc(Cl)cc3)[C@@H](COC(=O)c3ccc(Cl)cc3)O[C@H]12`, the figures for the Activity in the data set on L1210 [1], in the data set on L1210 [2] and in the data set on L1210 [6] were 105.1%, 31.3% and 21.8%, respectively. Also, the MTD at 504 h in data set [3] worked out at 750 mg/kg.
As for `Cl.N=c1ccn2c(n1)O[C@@H]1[C@H](OC(=O)c3ccc(F)cc3)[C@@H](COC(=O)c3ccc(F)cc3)O[C@H]12`, the Activity in the data set on L1210 [1] was 47.4%; in the data set with L1210 [2], 10%; with L1210 [6], 38.5%. Besides, the MTD at 504 h in data set [3] was 500 mg/kg.
As to `F[B-](F)(F)F.[NH2+]=c1ccn2c(n1)O[C@@H]1[C@H](OC(=O)c3cccc4ccccc34)[C@@H](COC(=O)c3cccc4ccccc34)O[C@H]12`, the results for the Activity in the data set on L1210 [1] and with L1210 [2] were 82.1% and 35.5%, respectively. Further, the MTD at 504 h in data set [3] was 500 mg/kg.
Turning to `Cl.N=c1ccn2c(n1)O[C@@H]1[C@H](OC(=O)/C=C/c3ccco3)[C@@H](COC(=O)/C=C/c3ccco3)O[C@H]12`, the Activity is 54.7% in the data set on L1210 [1], 20% in the data set with L1210 [5], 20% in the data set on L1210 [2] and 26.7% with L1210 [6]. The molecule also returned an MTD at 504 h in data set [3] of 300 mg/kg.
Regarding `CC(C)(C)C(=O)O[C@H]1[C@H]2Oc3nc(=N)ccn3[C@@H]2O[C@@H]1COC(=O)CCCCCCC(=O)OC[C@H]1O[C@@H]2[C@H](Oc3nc(=N)ccn32)[C@@H]1OC(=O)C(C)(C)C.Cl`, the MTD at 504 h in data set [3] was below 300 mg/kg. The Activity with L1210 [2] is on record as 25%; in the data set with L1210 [6], 41%.
As to `CC(=O)O[C@H]1[C@H]2Oc3nc(=N)ccn3[C@@H]2O[C@@H]1COP(=O)(O)O`, the Activity with L1210 [1] is listed as 57.3%; with L1210 [5], 13.3%; with L1210 [2], 30.7%; with L1210 [6], 46.9%. In addition, in data set [3], the MTD at 504 h is above 1500 mg/kg.
Consider `CCCCCCCC(=O)O[C@H]1[C@H]2Oc3nc(=N)ccn3[C@@H]2O[C@@H]1COP(=O)(O)O`, for which the Activity was 76% with L1210 [1], 6.3% with L1210 [4], 50.7% with L1210 [2] and 50.7% in the data set on L1210 [6]. The same molecule showed an MTD at 504 h in data set [3] of 500 mg/kg.
In the case of `CCCCCCCCCCCCCCCC(=O)O[C@H]1[C@H]2Oc3nc(=N)ccn3[C@@H]2O[C@@H]1COP(=O)(O)O`, the Activity in the data set with L1210 [1] is recorded as above 441.1%; in the data set with L1210 [4] it was 27.4%; in the data set with L1210 [2], 116.4%; with L1210 [6], 43%. This molecule also returned an MTD at 504 h in data set [3] of 500 mg/kg.
On to `Cl.N=c1ccn2c(n1)O[C@@H]1[C@H](O)[C@@H](CO)O[C@H]12`, for which the Activity stood at 76.9% with L1210 [1], 32.5% in the data set on L1210 [5], 42.3% in the data set on L1210 [2] and 69.2% with L1210 [6]. This molecule returned an MTD at 504 h in data set [3] of 3000 mg/kg.
